From paper PMC5453640 (Journal of medicinal chemistry, 2017)
“Also recorded” adds a separate entry of the source.

Legend:
[1] = target: T1, wild-type CFTR (Homo sapiens, UniProt P13569); assay: cell-based plate reader assay of CFTR function; details: for CFTR activation potency of synthesized analogs, comparison in words: Charts 1-3; for CFTR activation potency of commercial analogs, SAR summary in words: commercially available analogs of 1, Supporting Information Table 1
[2] = test system: non-TMEM16A calcium-activated chloride channel (CaCC) in HT-29 cells; assay: non-TMEM16A CaCC plate reader assay in HT-29 cells expressing YFP; format: cell-based; details: 10 μM
Procedure, shortened: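 HT-29 cells expressing cytoplasmic YFP halide sensor, test compound at 10 μM. Activation was tested by iodide addition and inhibition by iodide plus ATP, reading YFP fluorescence quenching from iodide influx. The initial rate of iodide influx was computed as a linear measure of non-TMEM16A CaCC function. Representative of two to four experiment sets.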

[3] = test system: TMEM16A; assay: TMEM16A plate reader assay in FRT cells expressing YFP; format: cell-based; details: 10 μM
Procedure, shortened: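 FRT cells stably coexpressing TMEM16A and YFP-H148Q halide sensor, test compound at 10 μM. Activation was tested by iodide addition and inhibition by iodide plus ATP. Assay run like the CFTR plate assay: 2 s baseline, then 12 s after rapid iodide addition. The initial iodide influx rate from YFP quenching was taken as channel function. Representative of two to four experiment sets.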

[4] = test system: FRT cells; assay: Alamar Blue cytotoxicity assay; format: cell-based, rat; details: 10 μM, 8 h
[5] = target: T1, wild-type CFTR; assay: short-circuit current measurement in CFTR-expressing FRT cells; format: cell-based; details: compared with maximal concentration of forskolin
Procedure, shortened: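 FRT cells expressing human wild-type CFTR on inserts in Ussing chambers. Basolateral HCO3−-buffered and apical half-Cl− solutions; basolateral membrane permeabilized with 250 μg/mL amphotericin B. Gassed with 95% O2/5% CO2 at 37 °C under voltage clamp. Sequence: low forskolin, cumulative test compound, maximal forskolin, then 10 μM CFTRinh-172. EC50 from concentration–response, n = 3.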

[6] = test system: cellular cAMP in FRT cells; assay: cAMP immunoassay in FRT cells; format: cell-based, rat; details: 10 μM, 10 min, without or with 90 nM forskolin
[7] = format: in vitro ADME; details: 5 μM, rat hepatic microsomes, NADPH
[8] = test system: tear fluid secretion in mice; details: cited from earlier work
[9] = target: CFTR in HBE cells (Homo sapiens, UniProt P13569); assay: CFTR activation in HBE cells by short-circuit current; format: cell-based
[10] = test system: cytoplasmic calcium in FRT cells; assay: cytoplasmic calcium by Fluo-4 fluorescence in FRT cells; format: cell-based, rat; details: 10 μM, 5 min pretreatment
[11] = test system: tear volume in wild-type mice; assay: tear fluid volume after single ocular delivery, wild-type mice; format: in vivo, mouse
[12] = test system: tear volume in CF mice lacking functional CFTR; assay: tear fluid volume after single ocular delivery, CF mice; format: in vivo, mouse; details: single ocular delivery 250 pmol

T1 sequence (P13569 whole entry): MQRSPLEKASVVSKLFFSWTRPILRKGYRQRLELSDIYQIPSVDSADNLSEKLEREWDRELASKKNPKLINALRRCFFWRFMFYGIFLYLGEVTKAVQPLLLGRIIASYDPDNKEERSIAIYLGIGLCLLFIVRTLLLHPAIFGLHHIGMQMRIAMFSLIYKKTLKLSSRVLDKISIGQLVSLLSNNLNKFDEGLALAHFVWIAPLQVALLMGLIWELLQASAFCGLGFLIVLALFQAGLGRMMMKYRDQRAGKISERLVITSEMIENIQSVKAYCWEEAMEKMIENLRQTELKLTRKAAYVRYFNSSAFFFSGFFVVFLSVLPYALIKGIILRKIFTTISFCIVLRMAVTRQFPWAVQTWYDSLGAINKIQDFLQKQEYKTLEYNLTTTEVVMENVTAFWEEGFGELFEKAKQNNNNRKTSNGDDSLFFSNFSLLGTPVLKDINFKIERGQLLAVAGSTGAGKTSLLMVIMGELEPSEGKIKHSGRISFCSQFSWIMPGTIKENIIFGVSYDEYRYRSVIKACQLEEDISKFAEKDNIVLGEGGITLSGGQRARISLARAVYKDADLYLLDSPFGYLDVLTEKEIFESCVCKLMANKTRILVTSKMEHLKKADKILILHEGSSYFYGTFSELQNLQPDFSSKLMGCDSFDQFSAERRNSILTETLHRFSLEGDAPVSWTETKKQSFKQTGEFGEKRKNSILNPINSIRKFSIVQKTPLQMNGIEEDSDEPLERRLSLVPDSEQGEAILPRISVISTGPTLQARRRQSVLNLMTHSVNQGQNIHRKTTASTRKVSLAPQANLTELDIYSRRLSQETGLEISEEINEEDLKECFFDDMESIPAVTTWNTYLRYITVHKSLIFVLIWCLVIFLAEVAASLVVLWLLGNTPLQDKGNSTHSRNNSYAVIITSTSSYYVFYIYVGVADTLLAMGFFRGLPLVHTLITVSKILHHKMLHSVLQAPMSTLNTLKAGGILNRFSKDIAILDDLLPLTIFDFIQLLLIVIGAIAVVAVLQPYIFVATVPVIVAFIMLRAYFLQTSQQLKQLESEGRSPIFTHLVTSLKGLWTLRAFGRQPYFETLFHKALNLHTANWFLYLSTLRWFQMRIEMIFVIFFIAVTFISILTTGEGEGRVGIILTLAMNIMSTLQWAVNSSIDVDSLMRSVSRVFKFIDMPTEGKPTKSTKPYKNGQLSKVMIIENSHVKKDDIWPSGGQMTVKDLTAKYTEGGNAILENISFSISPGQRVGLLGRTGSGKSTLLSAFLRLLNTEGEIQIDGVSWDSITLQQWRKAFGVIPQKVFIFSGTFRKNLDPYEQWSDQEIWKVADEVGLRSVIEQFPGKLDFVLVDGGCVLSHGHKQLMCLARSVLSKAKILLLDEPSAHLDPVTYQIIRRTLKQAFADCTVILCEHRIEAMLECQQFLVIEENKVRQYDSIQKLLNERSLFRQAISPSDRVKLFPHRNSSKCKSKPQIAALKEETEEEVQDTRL
Sequence of CFTR in HBE cells (P13569 whole entry): as above

CCN(CC)c1nc(Nc2cccc(C(=O)O)c2)nc(OC(C(F)(F)F)C(F)(F)F)n1 [6a]
CFTR activation potency of synthesized analogs, comparison in words [1]: comparable or slightly better potency than non-substituted aniline (1)

CCN(CC)c1nc(Nc2cccc(F)c2)nc(OC(C(F)(F)F)C(F)(F)F)n1 [6b]
CFTR activation potency of synthesized analogs, comparison in words [1]: comparable or slightly better potency than non-substituted aniline (1)

CCN(CC)c1nc(Nc2cccc(Cl)c2)nc(OC(C(F)(F)F)C(F)(F)F)n1 [6c]
CFTR activation potency of synthesized analogs, comparison in words [1]: significantly reduced potency

CCN(CC)c1nc(Nc2cccc([N+](=O)[O-])c2)nc(OC(C(F)(F)F)C(F)(F)F)n1 [6d]
CFTR activation potency of synthesized analogs, comparison in words [1]: comparable or slightly better potency than non-substituted aniline (1)

CCN(CC)c1nc(Nc2ccc3cn[nH]c3c2)nc(OC(C(F)(F)F)C(F)(F)F)n1 [6h]
CFTR activation potency of synthesized analogs, comparison in words [1]: less potent than 1 | fold more potent than regioisomer 6i ([1]; EC50 ratio, Chart 2): ~ 3 fold

CCN(CC)c1nc(Nc2ccc3[nH]ncc3c2)nc(OC(C(F)(F)F)C(F)(F)F)n1 [6i]
CFTR activation potency of synthesized analogs, comparison in words [1]: less potent than 1

CCN(CC)c1nc(Nc2ccc3ncoc3c2)nc(OC(C(F)(F)F)C(F)(F)F)n1 [6j]
CFTR activation potency of synthesized analogs, comparison in words [1]: greater potency than 1

CCN(CC)c1nc(Nc2ccc3ncsc3c2)nc(OC(C(F)(F)F)C(F)(F)F)n1 [6k]
inhibition or activation of CaCC in HT-29 cells [2]: neither inhibited nor activated | inhibition or activation of CaCC in TMEM16A-expressing FRT cells [3]: neither inhibited nor activated | cytotoxicity (Alamar Blue) [4]: did not produce significant toxicity | CFTR activation potency of synthesized analogs, comparison in words [1]: significantly greater potency than 1 | fold increase in potency over benzoxazole 6j ([1]; EC50 ratio, Chart 2): ~ 3 fold | extent of CFTR activation (short-circuit current) [5]: full CFTR activation | elevation of cellular cAMP [6]: did not elevate cellular cAMP

CNc1nc(Nc2ccc(C(C)=O)cc2)nc(OC(C(F)(F)F)C(F)(F)F)n1 [K001]
CFTR activation potency of commercial analogs, SAR summary in words [1]: reduced activity

COc1nc(Nc2ccc([N+](=O)[O-])cc2)nc(OC)n1 [K023]
CFTR activation potency of commercial analogs, SAR summary in words [1]: greatly reduced potency

CC(C)(C)Nc1nc(Nc2ccc(OC(F)(F)Cl)cc2)nc(OCC(F)(F)F)n1 [K029]
CFTR activation potency of commercial analogs, SAR summary in words [1]: reduced potency

CNc1nc(Nc2ccc([N+](=O)[O-])cc2)nc(OCC(F)(F)C(F)F)n1 [K032]
CFTR activation potency of commercial analogs, SAR summary in words [1]: best potency

CCC(C)Nc1nc(Nc2ccc([N+](=O)[O-])cc2)nc(OC(C(F)(F)F)C(F)(F)F)n1 (stereo not drawn) [K056]
CFTR activation potency of commercial analogs, SAR summary in words [1]: reduced potency

C=CCNc1nc(Nc2cccc([N+](=O)[O-])c2)nc(OC(C(F)(F)F)C(F)(F)F)n1 [K059]
CFTR activation potency of commercial analogs, SAR summary in words [1]: best potency

FC(F)(F)COc1nc(Nc2ccc(OC(F)(F)F)cc2)nc(NC2CC2)n1 [K079]
CFTR activation potency of commercial analogs, SAR summary in words [1]: reduced activity

CCN(CC)c1nc(Nc2ccccc2)nc(OC(C(F)(F)F)C(F)(F)F)n1 [compound 1, N,N-Diethyl-6-[(1,1,1,3,3,3-hexafluoropropan-2-yl)oxy]-N′-phenyl-1,3,5-triazine-2,4-diamine]
metabolic stability in hepatic microsomes, in words [7]: metabolized rapidly | CFTR activation potency of synthesized analogs, comparison in words [1]: more potent than tetrafluoropropanol (7a) | CFTR activation potency of commercial analogs, SAR summary in words [1]: best potency | tear fluid secretion after topical delivery [8]: increased tear fluid secretion in mice; also recorded: increased tear fluid secretion after topical delivery

CNc1nc(Nc2ccccc2)nc(OCC(F)(F)C(F)F)n1 [compound 12, N-Methyl-N′-phenyl-6-(2,2,3,3-tetrafluoropropoxy)-1,3,5-triazine-2,4-diamine]
inhibition or activation of CaCC in HT-29 cells [2]: neither inhibited nor activated | inhibition or activation of CaCC in TMEM16A-expressing FRT cells [3]: neither inhibited nor activated | CFTR activation in HBE cells after forskolin ([9]; 0.1 μM compound, after 100 nM forskolin): fully activated CFTR | CFTR activation in HBE cells without forskolin ([9]; absence of basal CFTR phosphorylation produced by forskolin): did not activate CFTR | cytotoxicity (Alamar Blue) [4]: did not produce significant toxicity | increase of cytoplasmic calcium [10]: without causing cAMP or calcium elevation | fold better EC50 than diethylamine analog 6a ([1]; EC50 ratio, Chart 3): ~ 50 fold | fold more potent than hexafluoropropanol analog 11 ([1]; EC50 ratio, Chart 3): ~ 3 fold | duration of sustained in vivo efficacy in increasing tear volume ([11]; mice, dose not given): at least 8 h | time over which tear volume returned to baseline ([11]; wild-type mice, single topical dose 100 μM (250 pmol)): 12 to 24 h | duration of sustained increase in tear volume ([11]; wild-type mice, single topical dose 100 μM (250 pmol) in 2.5 μL): 8 h | duration of sustained effect on tear volume ([11]; wild-type mice, single topical dose down to 25 pmol): 8 h | time of maximal tear volume ([11]; wild-type mice, single topical doses down to 25 pmol): 1 to 3 h | effect on tear volume in CF mice [12]: without effect; also recorded: did not increase tear volume | extent of CFTR activation (short-circuit current) [5]: fully activated CFTR chloride conductance; also recorded: full CFTR activation | elevation of cellular cAMP [6]: without causing cAMP or calcium elevation; also recorded: did not elevate cellular cAMP
